Shown are actives, neighbours in structure and some others; about 11% of the full set was active somewhere.
L major viab: Leishmania major promastigote growth inhibition; Leishmania major promastigotes, resazurin fluorescence viability; inhibition, % at 10 µM; 200,000 compounds, 9% hits; AID 1063;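 also: promastigotes grown with compound for 44 hours at 28 °C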
Diaph inh CS: diaphorase inhibition or chemical oxidation counter-screen; AID 1217; 190,000 compounds, 0.69% hits; diaphorase resazurin-to-resorufin fluorescence, NADH, 16 min; bacterial (C. kluyveri) enzyme, not human; inhibition, % at 20 µM;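 active = primary screen inhibition at 20 µM above a set limit, cut at about 50% in these data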;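 also: plate controls were DMSO with full reaction for no effect and wells lacking NADH for full effect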
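System: Diaphorase enzyme from Clostridium kluyveri | Amount: Enzyme working solution with 0.14 U/mL diaphorase | Benchmarks: No-NADH positive control and DMSO neutral control | Signal: Fluorescence of resorufin formed from resazurin, Ex 544/Em 590 nm | Schedule: 16-min room-temperature incubation before reading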
WT yeast gro inh: growth inhibition of WT yeast, mitochondrial fusion screen | mitochondrial fusion phenotypic screen, WT strain | inhibition, % at 10 µM | 190,000 compounds, 2.1% hits | AID 1362; in the data active = inhibition above about 58%; tested in S. cerevisiae
G6PDH counter: inhibits Leuconostoc G6PDH, flagging false hits in G6PDH-based assays. Purified L. mesenteroides G6PDH, diaphorase/resazurin coupled fluorescence, 45 min. inhibition, % at 5 µM. 200,000 compounds, 0.12% hits
Diaphorase act: activates diaphorase or chemically reduces, flagging diaphorase assay artifacts; activation factor at 20 µM; Diaphorase/resazurin coupled assay, resorufin fluorescence, 16 min; hits give high values; 1 = vehicle wells, 0 = NADH-free wells; 190,000 compounds, 0.005% hits;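 active = diaphorase activity raised at least twofold by the compound at 20 µM; inactive = activation factor below 2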
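Material: purified diaphorase enzyme from Clostridium kluyveri; Also added: 0.114 mM NADH and 0.1 mM resazurin, final amounts; Doses: single compound dose of 20 µM, 1% DMSO final; Times: 16 min enzyme reaction, ambient temperature; Detection: resorufin fluorescence, excitation 544 nm, emission 590 nm; Measure: increased resorufin signal from activators or reducing compounds.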
Numbers without * were called inactive. Rule as the data show it, unless noted: active = inhibition above about 50%; inactive = the rest.

SMILES	L major viab	Diaph inh CS	WT yeast gro inh	G6PDH counter	Diaphorase act
CCN1CCN(CCCOc2ccc(Cl)cc2Br)CC1	96*	-4	20	7	1
Cc1cc2cc(C(c3nnnn3Cc3ccccc3)N3CCc4ccccc43)c(=O)[nH]c2cc1C (configuration not stated)	99*	42	-2	20	0.6
C=CC(=O)NC(C)(C)CCN1CCOCC1	-4	11	-14	13	0.9
COc1cccc(N2CCN(c3ccc(N4C(=O)CCC4=O)cc3[N+](=O)[O-])CC2)c1	2	26	-10	8	0.7
C(#Cc1ccccc1)C[N+]1(CC#Cc2cccc3ccccc23)CCCC1	100*	18	40	2	0.8
Cc1nn(-c2cccc(Cl)c2)c(Cl)c1/C=N/NC(=O)c1cccnc1	71*	18	7	0	0.8
O=C(Cc1ccc(Cl)cc1)Nc1ccc(N2CCCC2)cc1	0	1	14	14	1
Cc1ccccc1Cn1c(=N)n(CC(=O)c2ccco2)c2ccccc21	86*	10	-1	4	0.9
O=c1[nH]c(SCc2nc3c(cnn3-c3ccccc3)c(=O)[nH]2)nc2ccccc12	0	-6	12	6	1.1
CCOc1ccc(C(=O)Nc2ccccc2C#N)cc1[N+](=O)[O-]	14	10	0	5	0.9
c1cncc(-c2nc(NCc3ccco3)c3ccccc3n2)c1	77*	14	-6	-24	0.9
Cc1ccc(N(Cc2cc3cc(C)ccc3[nH]c2=O)S(=O)(=O)c2ccccc2)cc1	8	18	-9	-11	0.8
CCOC(=O)c1sc2nc3c(SCCC(=O)O)cc(C(=O)c4cc(OC)ccc4O)cn3c(=O)c2c1C	-12	28	2	6	0.7
CC(C)CNc1oc(-c2ccc(F)cc2)nc1C#N	-9	19	20	-17	0.8
Cn1c(-c2ccccc2)c[n+]2c1-c1ccccc1C2	8	4	13	-1	1
Cc1ccc2nc(-c3ccc(NC(=S)NC4CC(C)(C)NC(C)(C)C4)cc3)sc2c1	98*	-45	60*	-5	1.5
CC(C)CC(=O)NC(=S)NCCc1ccccc1	41	-6	-3	6	1.1
Cc1ccc(-n2c(=O)[nH]c3c(C(N)=O)nc(CC(C)C)nc32)cc1	70*	4	4	-5	1
COC(=O)C1=C(C)N(c2ccccc2)C(=S)NC1c1ccccc1C(F)(F)F (configuration not stated)	70*	17	5	-4	0.8
NC(=O)C1CCN(CC(=O)N2N=CCC2c2ccccc2)CC1 (configuration not stated)	-8	7	6	16	0.9
COc1ccccc1NC(=O)Oc1ccc(NC(=O)c2ccco2)cc1	52*	20	9	6	0.8
COCc1cc(=O)[nH]c(Nc2nc3ccccc3o2)n1	99*	10	-17	18	0.9
Cc1ccc(N=c2c([N+](=O)[O-])nn(-c3ccc4c(c3)OCCO4)n2O)cc1F	23	0	-4	-3	1
Cc1nn(-c2ccccn2)c2nc(-c3cccs3)cc(C(=O)N3CCOCC3)c12	84*	16	37	6	0.8
Cc1ccc(NC(=O)c2ccco2)c(NC(=O)c2cccs2)c1	72*	26	-5	-4	0.7
SMILES	L major viab	Diaph inh CS	WT yeast gro inh	G6PDH counter	Diaphorase act
COC(=O)c1ccc(Cn2cnc3c(sc4nc(N5CCOCC5)c5c(c43)CCCC5)c2=O)o1	7	8	-12	-43	0.9
O=[N+]([O-])c1ccc(N2CCC(O)CC2)nc1	7	9	-6	2	0.9
COc1cccc(OC)c1CN1CCCC(C(=O)c2ccccc2SC)C1 (configuration not stated)	65*	-2	3	5	1
COC(=O)c1ccc(CNC(=O)c2c3c(nc4ccccc24)CCN(Cc2ccccc2)C3)cc1	-1	2	6	6	1
N=c1c2c(n(Cc3ccc(Cl)c(Cl)c3)c3c1CCC3)CCCC2	100*	11	72*	0	0.9
Cc1nc2ccc(NC(=O)c3cccs3)cc2c(=O)n1Cc1ccc(Cl)cc1	16	19	-4	-53	0.8

High-throughput results deposited in PubChem BioAssay by several laboratories.
